This is an account of results in ChEMBL document CHEMBL4808167, “Design, Synthesis, and Evaluation of Small Molecule Gαq/11 Protein Inhibitors for the Treatment of Uveal Melanoma” (J Med Chem, 2021).

The source made the active and inactive calls.

The nature of data set [1]: Induction of apoptosis in human 921 cells assessed as early apoptotic cells at 5 uM after 48 hrs by Annexin-V-FITC/propidium iodide staining based flow cytometry (reference value: 3.39%). The format is functional. Background: Flow cytometry measures light scatter and fluorescence of single cells or particles in a stream.
The target of data set [2] is T1, GNAQ/GNA11 (Homo sapiens, UniProt P50148+P29992).
T1 sequence (P50148 whole entry): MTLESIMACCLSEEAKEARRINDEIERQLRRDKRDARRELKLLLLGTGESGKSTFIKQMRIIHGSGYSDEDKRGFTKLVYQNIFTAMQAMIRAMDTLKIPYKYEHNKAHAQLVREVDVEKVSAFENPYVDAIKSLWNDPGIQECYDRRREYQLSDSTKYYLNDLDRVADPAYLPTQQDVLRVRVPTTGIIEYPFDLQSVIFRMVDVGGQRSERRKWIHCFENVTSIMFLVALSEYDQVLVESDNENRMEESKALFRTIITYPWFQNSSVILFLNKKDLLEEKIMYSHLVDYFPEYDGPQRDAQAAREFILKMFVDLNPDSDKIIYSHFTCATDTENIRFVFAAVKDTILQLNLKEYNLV
T1 sequence (P29992 whole entry): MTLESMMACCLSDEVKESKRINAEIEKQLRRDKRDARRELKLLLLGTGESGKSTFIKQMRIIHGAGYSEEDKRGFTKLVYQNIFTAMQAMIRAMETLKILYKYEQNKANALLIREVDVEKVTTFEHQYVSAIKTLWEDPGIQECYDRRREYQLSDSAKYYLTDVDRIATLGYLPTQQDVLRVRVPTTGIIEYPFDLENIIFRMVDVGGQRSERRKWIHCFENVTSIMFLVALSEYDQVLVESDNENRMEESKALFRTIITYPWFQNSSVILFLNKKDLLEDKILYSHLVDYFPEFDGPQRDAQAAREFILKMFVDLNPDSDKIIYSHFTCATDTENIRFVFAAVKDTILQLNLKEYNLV
In words: Inhibition of Galphaq/11 (unknown origin) expressed in CHO cells coexpressing M1 receptor assessed as reduction in carbachol-induced IP1 accumulation preincubated for 1 hr followed by carbachol stimulation and measured after 1 hr by HTRF assay. The format is cell-based. For orientation: TR-FRET usually uses a lanthanide donor and a delayed reading to cut background.

The target of data set [3] is T2, GNAQ/GNA11 (Homo sapiens) (UniProt P50148+P29992). In words: Inhibition of Galphaq/11 in human MP41 cells xenografted mouse tumor tissue assessed as induction of YAP phosphorylation at 10 to 30 mg/kg, ip administered for 21 consecutive days by Western blot analysis. In kind it is organism-based. The settings on record: dose 10-30 mg/kg, time 21.0 day. An outline of the steps: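 MP41 xenograft tumours from mice given 10 or 30 mg/kg/day ip for 21 consecutive days were analysed by Western blot. Probed for p-YAP, YAP, p-ERK and ERK, with GAPDH as loading control. Representative of triplicate experiments.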

Data set [4] is described as follows: Half life in ICR mouse at 10 mg/kg, iv measured upto 24 hrs by LC-MS/MS analysis. The settings on record: in vivo. The format is ADME, organism-based. The method in brief: (§1)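 Single dose in male ICR mice, 10 mg/kg iv or 30 mg/kg po, dissolved in 5% DMSO/95% saline. Blood drawn by catheter at 0, 5, 15, 30 min and 1, 2, 4, 6, 8, 24 h. Plasma spun 6800g 6 min at 2−8 °C, stored −80 °C, quantified by LC−MS/MS. Noncompartmental parameters, mean ± SD, n = 6.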

For data set [5], the system named is MP41. In words: (§2) Antiproliferative activity against human MP41 cells assessed as inhibition of cell growth after 72 hrs by CCK8 assay. The format is functional, cell-based. An outline of the steps: (§3)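 92.1 or MP41 cells in RPMI-1640 with 10% FBS were seeded at 3 × 10³ cells/well. Exposed to serial concentrations for 72 h at 37 °C, 5% CO₂. CCK-8 added for 1−4 h, absorbance read at 450 nm. IC₅₀ from concentration−response curve fit, mean ± SD.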
(Tetrazolium assays rely on reduction of a dye to a coloured formazan, in cell work by metabolically active cells.)

Data set [6] can be described thus: as §2. The settings on record: MP41, 72 h. In kind it is functional, cell-based. The method in brief:
as §3

Data set [7] deals with T2, GNAQ/GNA11 (Homo sapiens). The experiment in a line: Inhibition of Galphaq/11 in human MP41 cells assessed as induction of YAP phosphorylation at 5 to 15 uM after 48 hrs by Western blot analysis. The format is cell-based. The settings on record: dose 5-15 µM. An outline of the steps: (§4)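 92.1 and MP41 cells plated overnight, then exposed to compound 48 h. Lysed in ice-cold buffer and protein quantified by BCA. Resolved on 8−12% SDS−PAGE and transferred to PVDF. Probed for p-YAP Ser127, total YAP, p-ERK1/2 Thr202/Tyr204 and total ERK1/2, with GAPDH as loading control. ECL detection, triplicate.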

Data set [8] deals with 921. In words: Antiproliferative activity against human 92.1 cells assessed as inhibition of cell growth at 10 to 15 uM after 72 hrs by CKK8 assay. In kind it is functional, cell-based. The settings on record: dose 10-15 µM.
The target in data set [9] is T1, GNAQ/GNA11. In words: Binding affinity to Galphaq/11 (unknown origin) expressed in HEK293 cells cotransfected with AT1R/Galphaq-RLuc8/ Ggamma2-venus/Gbeta1 assessed as inhibition of Ang-II induced-BRET signal preincubated for 1 hr followed by Ang-II addition by BRET assay. In kind it is cell-based. An outline of the steps:
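HEK293 cells transiently transfected with AT₁R, Gαq-RLuc8, Gγ2-Venus and untagged Gβ1. Replated 24 h later, washed with HBS, starved 10 min, then pretreated with compound for 1 h at 37 °C. AngII added, followed by coelenterazine. BRET ratio taken as Venus emission (520−570 nm) over RLuc8 emission (370−480 nm). Mean ± SD, n = 3.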

Data set [10] is described as follows: Induction of apoptosis in human MP41 cells assessed as early apoptotic cells at 15 uM after 48 hrs by Annexin-V-FITC/propidium iodide staining based flow cytometry (reference value: 2.96%). The format is functional.
A short description of data set [11]: Antitumor activity against human MP41 cells xenografted in nude BALB/c mouse assessed as tumor growth inhibition at 10 mg/kg, ip administered for once daily for 21 days and measured every 3 days. The format is functional. To be noted: 504 h, time 21 day, read-out: TGI. An outline of the steps:
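MP41 tumours were passaged subcutaneously mouse-to-mouse in nude BALB/c mice (6−8 weeks, 20−25 g). Tertiary recipients randomized, n = 8/group, given 10 or 30 (mg/kg)/d ip or vehicle for 21 days. Tumour size (V = A × B² × π/6, caliper) and body weight taken every 3 days; tumours excised and weighed on day 22. TGI computed versus the vehicle group.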

In data set [12] the target is T2, GNAQ/GNA11 (Homo sapiens). In words: Inhibition of Galphaq/11 in human 921 cells assessed as reduction in ERK phosphorylation at 15 to 30 uM after 48 hrs by Western blot analysis. In kind it is cell-based. The settings on record: b, dose 15-30 µM. The method in brief:
as §4

Data set [13] in a line: AUC(0 to t) in ICR mouse at 10 mg/kg, iv measured upto 24 hrs by LC-MS/MS analysis. The format is ADME, organism-based. Also noted: route intravenous, dose 10 mg/kg, time <=24. To be noted: in vivo. An outline of the steps:
as §1

The subject of data set [14] is MP41. In words: Inhibition of colony formation in human MP41 cells at 5 to 15 uM after 9 days by crystal violet staining based light microscopic analysis. The settings on record: dose 5-15 µM, time 9.0 day. The format is functional, cell-based. An outline of the steps:
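Cells seeded 4 × 10³/well, incubated overnight at 37 °C, 5% CO₂, then exposed to compound for 9 days until colonies visible, medium and inhibitor replaced every 3 days. Fixed in 4% paraformaldehyde 15 min, crystal violet-stained 30 min, colonies counted. Repeated twice.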

A short description of data set [15]: Induction of apoptosis in human 921 cells assessed as viable cells at 15 uM after 48 hrs by Annexin-V-FITC/propidium iodide staining based flow cytometry (reference value: 93.8%). In kind it is functional. To be noted: read-out: Activity.
Data set [16] in a line: Induction of apoptosis in human MP41 cells assessed as viable cells at 15 uM after 48 hrs by Annexin-V-FITC/propidium iodide staining based flow cytometry (reference value: 93.6%). The settings on record: read-out: Activity. In kind it is functional.

The term IC50 denotes the midpoint of a concentration-inhibition curve. In general, half-life refers to the time needed for the level to fall by half in the phase considered. The AUC(0-t) is the area under the concentration-time curve up to a stated or last time point. As to `CC[C@@H](C)[C@H](N)C(=O)N1CCn2cc(-c3ccccc3)nc2[C@@H]1CC1CCCCC1`, the Activity in [1] is 6.08%; in data set [5] it was “Dose-Dependent Effect”; in data set [10], 5.32%. For the same molecule, the IC50 was 22.6 µM in data set [2], 24.8 µM in data set [6] and 55.2 µM in [9]. In addition, the inhibition entry in [3], in data set [7], in data set [12] and in [14] was “Active” throughout. The half-life in data set [4] is 1.17 h. The outcome in [8] was Active. Besides, in data set [11], the inhibition in vivo at 10 mg/kg was found to be 65.4%. The molecule also showed an AUC(0-t) at 24 h in [13] of 2140 ng·h/mL. In addition, the values for the viability at 15 µM in [15] and in [16] were 79.6% and 90.2%, respectively.
